Data on seven compounds can be found in ChEMBL document CHEMBL3758180, “Synthesis of mixed MOR/KOR efficacy cyclic opioid peptide analogs with antinociceptive activity after systemic administration” (Eur J Med Chem, 2016).

Data set [1] addresses T1, Delta-type opioid receptor (Homo sapiens, UniProt P41143). Nature of the data set: Agonist activity at human recombinant DOR expressed in CHO cells assessed as calcium mobilization up to 1 uM by Fluo-4 AM based fluorescence analysis. Format: functional, cell-based. For orientation: Calcium flux is commonly read through the fluorescence of an indicator in the cells.
For data set [2], the system named is Mus musculus. Nature of the data set: Antinociceptive activity in BalbC albino mouse assessed as latency of jumping at 10 mg/kg, ip after 15 mins by hot-plate method. Format: functional. For orientation: In hot-plate and tail-flick tests a longer latency is read as antinociception.
The target in data set [3] is Mu-type opioid receptor (Rattus norvegicus, UniProt P33535). Kind of data set: Displacement of [3H]DAMGO from MOR in Wistar rat brain homogenates by liquid scintillation counting analysis. Format: tissue-based. A digest of the protocol: (§1)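 Competition binding in brain membranes of adult male Wistar rats, [3H]DAMGO for MOR or [3H][Ile5,6]deltorphin-2 for DOR. IC50 from log dose-displacement curves, converted to Ki by Cheng-Prusoff. Mean ± SEM of three independent experiments in duplicate.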
On the technique in general: Displacement assays read how much labelled ligand stays bound in the presence of the test substance.

The test system of data set [4] is Mus musculus. Nature of the data set: Antinociceptive activity in icv dosed BalbC albino mouse assessed as latency of jumping after 10 mins by hot-plate method. Format: functional. The essentials:
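Injection icv into left lateral ventricle (10 μL/animal) of hand-restrained mice; hot-plate test at 55 ± 0.5°C 10 min post-injection, jumping latency with 240 s cut-off. Response as %MPE = (t1 − t0)/(t2 − t0) × 100; ED50 by nonlinear regression; 7-10 animals per group.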

For data set [5], the target named is Mu-type opioid receptor (Homo sapiens, UniProt P35372). Kind of data set: Agonist activity at human recombinant MOR expressed in CHO cells assessed as calcium mobilization by Fluo-4 AM based fluorescence analysis. Format: functional, cell-based.
Data set [6] addresses T2, Kappa-type opioid receptor (Homo sapiens, UniProt P41145). Kind of data set: Agonist activity at human recombinant KOR expressed in CHO cells assessed as calcium mobilization by Fluo-4 AM based fluorescence analysis. Format: functional, cell-based. A digest of the protocol:
(§2)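 CHO cells stably co-expressing human recombinant KOR and C-terminally modified Gαqi5; calcium mobilization concentration-response curves. pEC50 from curve fitting with Hill coefficient; intrinsic activity α as ligand Emax over Emax of standard agonist dynorphin A. Mean ± SEM of at least 3 separate experiments, each in duplicate.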

The target of data set [7] is T2, Kappa-type opioid receptor. Kind of data set: Agonist activity at human recombinant KOR expressed in CHO cells assessed as calcium mobilization by Fluo-4 AM based fluorescence analysis relative to DynA. Format: functional, cell-based. The essentials: as §2
The nature of data set [8]: Stability of compound in Wistar rat brain homogenate assessed as compound remaining after 90 mins by RP-HPLC analysis. It is filed as ADME. The following applies: read-out: Stability. The essentials:
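Peptide incubated with Wistar rat brain homogenate at 37°C, sampled at 0, 7.5, 15, 22.5, 30 and 90 min; remaining intact peptide quantified by RP-HPLC peak area %; value is amount left at 90 min.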

The target of data set [9] is Delta-type opioid receptor (Rattus norvegicus, UniProt P33533). Nature of the data set: Displacement of [3H][Ile5,6]deltorphin-2 from DOR in Wistar rat brain homogenates by liquid scintillation counting analysis. It is filed as tissue-based. The essentials:
as §1

The nature of data set [10]: Retention time of compound by RP-HPLC analysis. It is filed as physicochemical.
Data set [11] has as its target Kappa-type opioid receptor (Cavia porcellus, UniProt P41144). Nature of the data set: Displacement of [3H]nor-BNI from KOR in Dunkin Hartley guinea pig brain homogenates by liquid scintillation counting analysis. It is filed as tissue-based.
Data set [12] deals with T1, Delta-type opioid receptor. Nature of the data set: Agonist activity at human recombinant DOR expressed in CHO cells assessed as calcium mobilization by Fluo-4 AM based fluorescence analysis relative to DPDPE. It is filed as functional, cell-based. A digest of the protocol:
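CHO cells stably co-expressing human recombinant DOR and chimeric Gαqi5 (G66D variant); intracellular calcium rise measured across concentration-response curves. Agonist potency as pEC50; efficacy as intrinsic activity α, ratio of ligand Emax to standard agonist (DPDPE) Emax. Mean ± SEM, at least 3 separate experiments in duplicate.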

The target in data set [13] is T1, Delta-type opioid receptor. Kind of data set: Agonist activity at human recombinant DOR expressed in CHO cells assessed as calcium mobilization by Fluo-4 AM based fluorescence analysis. It is filed as functional, cell-based.
Data set [14] concerns Mus musculus. Nature of the data set: Antinociceptive activity in BalbC albino mouse assessed as latency of jumping at 3 mg/kg, ip after 15 mins by hot-plate method. Format: functional, organism-based.
The subject of data set [15] is Mus musculus. Kind of data set: Antinociceptive activity in BalbC albino mouse assessed as latency of jumping at 3 mg/kg, ip after 30 to 60 mins by hot-plate method. Format: functional, organism-based. The essentials: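 Time course after single ip dose of 3 mg/kg; hot-plate (55 ± 0.5°C) jump latency read at 15, 30, 45 and 60 min, 240 s cut-off. Expressed as %MPE from control, test and cut-off latencies; mean ± SEM, 7-10 mice per group, each tested once.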

For data set [16], the system named is Mus musculus. Nature of the data set: Antinociceptive activity in ip dosed BalbC albino mouse assessed as latency of jumping after 15 mins by hot-plate method. It is filed as functional. The following applies: for ED50: 0.25 h.

Broadly, the Ki is the dissociation constant of the complex between target and ligand, obtained from inhibition or displacement. A lower Ki goes with higher affinity. One may read the EC50 as the midpoint of the concentration-response curve. By Emax is commonly meant the size of the effect at its maximum, as opposed to the concentration needed.

The source made the active and inactive calls. Positions of bridges follow the written chain, without caps; N, C: chain ends. Non-standard residues stand in square brackets, D forms with d. Residues, ends and D or L forms follow the SMILES beside them. d1Nal = N[C@H](Cc1cccc2ccccc12)C(=O)O; d2Nal = N[C@H](Cc1ccc2ccccc2c1)C(=O)O; Dmt = Cc1cc(O)cc(C)c1C[C@H](N)C(=O)O

T1 sequence (P41143 whole entry): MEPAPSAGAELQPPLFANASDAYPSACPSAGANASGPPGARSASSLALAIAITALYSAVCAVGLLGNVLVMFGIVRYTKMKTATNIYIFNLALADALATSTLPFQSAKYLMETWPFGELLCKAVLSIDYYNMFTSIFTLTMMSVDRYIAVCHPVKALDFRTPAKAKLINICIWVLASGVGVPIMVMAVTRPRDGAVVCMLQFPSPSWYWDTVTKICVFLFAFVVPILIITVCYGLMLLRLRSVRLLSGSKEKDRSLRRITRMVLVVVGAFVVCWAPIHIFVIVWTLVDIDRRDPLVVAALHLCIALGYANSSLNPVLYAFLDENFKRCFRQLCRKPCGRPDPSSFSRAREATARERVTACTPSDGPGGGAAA
Sequence of Mu-type opioid receptor (Homo sapiens, UniProt P35372) (P35372 whole entry): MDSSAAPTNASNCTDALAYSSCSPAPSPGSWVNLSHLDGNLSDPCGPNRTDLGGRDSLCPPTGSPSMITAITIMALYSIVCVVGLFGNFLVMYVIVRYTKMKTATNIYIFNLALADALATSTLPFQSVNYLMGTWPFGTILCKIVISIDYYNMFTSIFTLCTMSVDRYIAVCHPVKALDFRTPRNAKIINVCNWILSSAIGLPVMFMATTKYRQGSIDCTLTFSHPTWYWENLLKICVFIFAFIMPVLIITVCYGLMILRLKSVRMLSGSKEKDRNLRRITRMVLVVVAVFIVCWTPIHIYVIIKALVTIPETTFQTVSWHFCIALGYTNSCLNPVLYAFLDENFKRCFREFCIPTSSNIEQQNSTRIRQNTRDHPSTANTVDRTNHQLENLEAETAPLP
T2 sequence (P41145 whole entry): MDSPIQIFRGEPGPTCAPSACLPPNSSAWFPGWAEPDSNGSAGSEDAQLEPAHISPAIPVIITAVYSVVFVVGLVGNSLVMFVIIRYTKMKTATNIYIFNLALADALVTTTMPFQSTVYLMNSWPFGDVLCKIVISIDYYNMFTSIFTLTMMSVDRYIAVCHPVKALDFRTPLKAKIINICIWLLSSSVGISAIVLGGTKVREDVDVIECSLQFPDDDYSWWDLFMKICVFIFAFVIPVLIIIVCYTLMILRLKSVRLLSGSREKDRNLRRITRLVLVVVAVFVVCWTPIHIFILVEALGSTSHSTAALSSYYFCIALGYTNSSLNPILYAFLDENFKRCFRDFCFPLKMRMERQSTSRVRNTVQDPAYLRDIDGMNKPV
Sequence of Kappa-type opioid receptor (Cavia porcellus, UniProt P41144) (P41144 whole entry): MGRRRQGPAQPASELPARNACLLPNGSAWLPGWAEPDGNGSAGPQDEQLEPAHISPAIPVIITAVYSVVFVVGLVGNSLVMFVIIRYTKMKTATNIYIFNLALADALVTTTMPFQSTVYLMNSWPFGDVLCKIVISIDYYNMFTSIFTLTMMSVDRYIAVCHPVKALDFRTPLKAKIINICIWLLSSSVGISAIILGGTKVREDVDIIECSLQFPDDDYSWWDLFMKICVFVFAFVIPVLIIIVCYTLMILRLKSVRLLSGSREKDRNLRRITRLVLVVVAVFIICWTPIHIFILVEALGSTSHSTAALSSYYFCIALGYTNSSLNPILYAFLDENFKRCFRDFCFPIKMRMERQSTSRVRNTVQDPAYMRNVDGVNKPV
Sequence of Delta-type opioid receptor (Rattus norvegicus, UniProt P33533) (P33533 whole entry): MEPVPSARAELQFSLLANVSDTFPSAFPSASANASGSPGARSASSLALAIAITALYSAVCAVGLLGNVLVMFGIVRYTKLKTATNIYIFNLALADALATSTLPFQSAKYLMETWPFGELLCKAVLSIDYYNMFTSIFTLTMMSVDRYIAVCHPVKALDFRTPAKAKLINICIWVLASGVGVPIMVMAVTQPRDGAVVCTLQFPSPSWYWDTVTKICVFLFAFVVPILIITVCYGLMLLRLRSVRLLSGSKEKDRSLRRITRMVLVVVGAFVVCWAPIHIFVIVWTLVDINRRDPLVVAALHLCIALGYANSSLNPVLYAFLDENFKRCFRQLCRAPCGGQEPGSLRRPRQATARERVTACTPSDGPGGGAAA
Sequence of Mu-type opioid receptor (Rattus norvegicus, UniProt P33535) (P33535 whole entry): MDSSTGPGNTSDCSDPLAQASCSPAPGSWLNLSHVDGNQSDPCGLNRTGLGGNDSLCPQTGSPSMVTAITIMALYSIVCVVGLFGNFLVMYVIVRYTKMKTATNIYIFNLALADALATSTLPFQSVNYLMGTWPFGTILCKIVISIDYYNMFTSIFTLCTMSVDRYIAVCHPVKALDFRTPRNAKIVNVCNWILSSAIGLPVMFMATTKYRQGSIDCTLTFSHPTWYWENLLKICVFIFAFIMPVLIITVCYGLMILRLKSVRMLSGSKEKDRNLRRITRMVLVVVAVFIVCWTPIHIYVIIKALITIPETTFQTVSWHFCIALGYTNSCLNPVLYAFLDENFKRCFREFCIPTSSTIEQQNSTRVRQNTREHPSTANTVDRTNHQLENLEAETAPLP

Regarding `Cc1cc(O)cc(C)c1C[C@H](N)C(=O)N[C@@H]1CCCCNC(=O)C[C@@H](C(N)=O)NC(=O)[C@H](Cc2ccccc2)NC(=O)[C@@H](Cc2ccc3ccccc3c2)NC1=O`, in [1], the pEC50 result is “inactive”. For the same compound, the Activity in data set [2] is on record as 24%. For the same compound, the Ki in [3] came out at 0.0168 µM; in data set [9] it was 4.25 µM; in data set [11] it was 0.751 µM. Moreover, the ED50 in data set [4] came out at 0.533 µg. Moreover, the EC50 is 0.0115 µM in data set [5] and 1.7 µM in [6]. The Intrinsic activity in [7] was 0.31. Further, the remaining at 1.5 h in data set [8] was determined as 85.4%. The same compound yielded a Retention_time in [10] of 16.38 min.

With `Cc1cc(O)cc(C)c1C[C@H](N)C(=O)N[C@@H]1CCCCNC(=O)C[C@@H](C(N)=O)NC(=O)[C@H](Cc2ccccc2)NC(=O)[C@@H](Cc2cccc3ccccc23)NC1=O`, in data set [1], the pEC50 entry was “inactive”. Also, the Activity in [2] is 17%. Besides, the results for the inhibition constant (Ki) in data set [3], in data set [9] and in data set [11] were 0.0692 µM, 9.17 µM and 0.0566 µM, respectively. Also, in data set [4], the ED50 worked out at 0.714 µg. For the same compound, the concentration giving a half-maximal response (EC50) in data set [5] was 0.02 µM; in data set [6], 1.29 µM. In addition, the Intrinsic activity in [7] worked out at 0.43. Besides, in data set [8], the remaining at 1.5 h was 93.8%. This compound also had a Retention_time in data set [10] of 16.21 min.

For `NC(=O)[C@H](Cc1ccccc1)NC(=O)[C@H](Cc1ccccc1)NC(=O)[C@@H]1CCCN1C(=O)[C@@H](N)Cc1ccc(O)cc1` [ENDOMORPHIN 2], in data set [4], the ED50 came to 1.82 µg. The remaining at 1.5 h in [8] worked out at 0.61%. This compound also displayed a Retention_time in data set [10] of 17.25 min.

For `CC[C@H](C)[C@H](NC(=O)[C@H](CCCNC(=N)N)NC(=O)[C@H](CCCNC(=N)N)NC(=O)[C@H](CC(C)C)NC(=O)[C@H](Cc1ccccc1)NC(=O)CNC(=O)CNC(=O)[C@@H](N)Cc1ccc(O)cc1)C(=O)N[C@@H](CCCNC(=N)N)C(=O)N1CCC[C@H]1C(=O)N[C@@H](CCCCN)C(=O)N[C@@H](CC(C)C)C(=O)N[C@@H](CCCCN)C(=O)O` [ANALOG OF DYNORPHIN A], in data set [12], the Intrinsic activity came to 0.99.

As for `Cc1cc(O)cc(C)c1C[C@H](N)C(=O)N[C@@H]1CCCCNC(=O)C[C@@H](C(N)=O)NC(=O)[C@@H](Cc2cccc3ccccc23)NC(=O)[C@H](Cc2ccccc2)NC1=O` (H-[Dmt][dK]F[d1Nal]D-NH2; lactam 2-5), the values for the EC50 in data set [13], in data set [5] and in data set [6] were 0.0646 µM, 0.00562 µM and 0.0417 µM, respectively. The Intrinsic activity is 0.5 in [12] and 0.74 in data set [7]. The Activity in data set [2] was 82%; in data set [16], “Dose-dependent effect”. For the same compound, the Ki in [3] was found to be 0.00025 µM; in data set [9], 0.0512 µM; in data set [11], 0.00178 µM. The ED50 stood at 0.06 µg in [4] and 1.16 mg/kg in data set [16]. Besides, the Emax in data set [7] is 79%. Besides, the remaining at 1.5 h in [8] was found to be 96%. In addition, the outcome in [14] was Active. The outcome in [15] was inactive. In [10], the Retention_time turned out to be 16.02 min.

For the compound `NC(=O)[C@@H]1CC(=O)NCCCC[C@@H](NC(=O)[C@@H](N)Cc2ccc(O)cc2)C(=O)N[C@@H](Cc2ccccc2)C(=O)N[C@@H](Cc2ccccc2)C(=O)N1` (H-Y[dK]FFD-NH2; lactam 2-5), the figures for the Activity in [2] and in [16] were 88% and “Dose-dependent effect”, respectively. For the same compound, the results for the Ki in [3], in data set [9] and in data set [11] were 0.00035 µM, 0.171 µM and 0.00112 µM, respectively. Besides, the values for the ED50 in data set [4] and in [16] were 0.05 µg and less than 0.01 mg/kg, respectively. In addition, the EC50 in [5] was 0.00204 µM; in [6], 0.00661 µM. The Emax in data set [7] came to 106%. In data set [7], the Intrinsic activity is 1. For the same compound, the remaining at 1.5 h in [8] turned out to be 96%. In data set [14], the result was Active. In [15], the result was inactive. The Retention_time in data set [10] came to 20.5 min.

Turning to `Cc1cc(O)cc(C)c1C[C@H](N)C(=O)N[C@@H]1CCCCNC(=O)C[C@@H](C(N)=O)NC(=O)[C@@H](Cc2ccc3ccccc3c2)NC(=O)[C@H](Cc2ccccc2)NC1=O` (H-[Dmt][dK]F[d2Nal]D-NH2; lactam 2-5), the results for the EC50 in data set [13], in data set [5] and in data set [6] were 0.0537 µM, 0.00363 µM and 0.102 µM, respectively. The values for the Intrinsic activity in [12] and in data set [7] were 0.31 and 0.44, respectively. Further, the Activity is 55% in [2] and “Dose-dependent effect” in data set [16]. The values for the Ki in data set [3], in data set [9] and in data set [11] were 0.00044 µM, 0.11 µM and 0.00102 µM, respectively. In addition, the ED50 in data set [4] was 0.08 µg; in data set [16], 3.24 mg/kg. The remaining at 1.5 h in [8] worked out at 95.6%. The result in data set [14] was Active. In addition, in data set [15], the outcome was inactive. For the same compound, in [10], the Retention_time was found to be 16.1 min.
